# CaV13 FRET inh = Primary screen for inhibitors of IQ motif and Ca2+-dependent inactivation inhibitor domain binding in CACNA1D, Förster resonance energy transfer in living cells, …; AID 743397; inhibition, % at 12.3 µM; actives 0.098% (n = 340,000); HEK cells, CFP/YFP FRET ICDI-IQ, plate reader, 10 min; percent FRET-ratio fall versus neutral wells;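 active = mean replicate inhibition of at least 30% and at least 1% of replicates passing that level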;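 also: 0% = median of the neutral control wells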
# PvdQ acylase = P. aeruginosa PvdQ acylase inhibitors, primary screen, biochemical, fluorescence, plate reader and imaging, single point | inhibition, % at 10 µM | actives 0.063% (n = 340,000) | AID 488965, 2010 | PvdQ acylase [Pseudomonas aeruginosa LESB58] | purified PvdQ acylase; in the data active = inhibition above about 30%, passing the limit was not always enough;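 also: 0% = vehicle neutral wells and 100% = reference inhibitor wells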
# N-glyco inh = increase of ERlucT glycosylation luciferase signal, primary screen, N-linked glycosylation inhibitor project, D54 ERlucT cells, luminescence, set 2; actives 0.23% (n = 360,000); D54 ERlucT glycosylation luciferase reporter, 24 h; percent of 100 nM tunicamycin response; AID 588692, 2011; reporter increase, % at 12.5 µM;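 active = mean luciferase reporter signal, scaled so untreated is 0 and the glycosylation-blocking control 100, at or above a set limit in every replicate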;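 also: luciferase carries N-glycosylation sites so blocking glycosylation raises the light; 0% = median of neutral control wells and 100% = median of 100 nM tunicamycin wells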
# PfHsp90 yeast 2 = growth inhibition of PfHsp90-expressing yeast, primary screen, antimalarial PfHsp90 inhibitor project, S. cerevisiae, BacTiter-Glo luminescence, single point, set 2. BacTiter-Glo ATP, 48 h; yeast lacking PDR1 and PDR3 efflux regulators. inhibition, % at 9.4 µM. actives 0.32% (n = 310,000). AID 504621, 2011;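 active = every replicate shows inhibition above about 80%, whatever the replicate mean, limit read from the data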;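 also: 0% = DMSO neutral controls and 100% = 20 µM radicicol positive controls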
# HSF-1 act = HSF-1 activators, primary screen, NIH3T3-HGL cells, MG132 stress, luminescence, single point; NIH3T3-HGL HSF-1 luciferase reporter, 8 h; 100% = twice DMSO control signal; activation, % at 9 µM; actives 1.7% (n = 300,000);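 active = mean replicate activation of at least 50% with a set share of replicates each reaching 50%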;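 also: 0% = median of the neutral control wells and 100% = twice that signal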
# T cruzi inh = inhibitors of intracellular T. cruzi growth, primary screen, luminescence, NIH3T3 host cells; AID 1885, 2009; inhibition, % (test concentration not listed); T. cruzi beta-gal in NIH3T3, 90 h; actives 1.4% (n = 300,000);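 active = mean inhibition across valid replicates above about 55%, limit read from the data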;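 also: signal also drops with host cell toxicity which is not excluded here; 0% = plate median of DMSO wells and 100% = zero luminescence signal; higher percent means less beta-gal luminescence so fewer parasites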
#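 System: Mouse NIH/3T3 fibroblasts infected with β-gal-expressing T. cruzi Tulahuen C4 | Quantity: NIH/3T3 cells, 5,000 per well | Reagent: 5000 reporter trypomastigotes per well | Dosing: Compound pinned at 50 nL/well, DMSO | Schedule: 3 h host attachment, then at least 90 h co-culture | Detection: GalScreen luminescence, 60 min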
# * marks the source's active call; other numbers are inactive results; x = no result given; ! = not confirmed by another sample. In the library only some 3% were active in any assay of this set; here they are far more common.
SMILES,CaV13 FRET inh,PvdQ acylase,N-glyco inh,PfHsp90 yeast 2,HSF-1 act,T cruzi inh
CCC(=O)N1N=C(c2cccs2)CC1c1ccc(C)cc1 (stereo not given),-18,10,-3,12,21,19
O=C(Nc1ccc(C(F)(F)F)cc1)N1CCN(c2ccnc3cc(Cl)ccc23)CC1,-15,-2,-15,-2,6,69*
Cc1nn(Cc2ccc(C(=O)Nc3ccc(C(=O)OC(C)C)cc3)o2)c(C)c1Cl,-8,-1,-7,-1,-7,55*
COc1cc([C@H]2c3[nH]c4ccccc4c3C[C@H]3C(=O)N4[C@@H](c5cc(OC)c(OC)c(OC)c5)c5[nH]c6ccccc6c5C[C@H]4C(=O)N23)cc(OC)c1OC,x,-11,20,-13,-46,53
CCCCn1c(OC(=S)N(CC)CC)cc(C)nc1=S,x,x,3,x,x,x
CNc1ccc(/C=C2\COc3ccccc3C2=O)cc1[N+](=O)[O-],x,-3,1,19,39,11
CCCCCOc1ccc(Cn2ccnc2)cc1[N+](=O)[O-],-3,-1,-2,9,14,62*
O=C(O)Cc1cn(Cc2cccc(Cl)c2)c2ccccc12,-1,7,-1,-15,-9,-9
C[C@H](CO)N1C[C@H](C)[C@H](CN(C)S(=O)(=O)c2ccccc2)Oc2c(NS(C)(=O)=O)cccc2C1=O,-11,-13,1,13,x,x
Cc1ccc2sc(N(CCCN(C)C)C(=O)c3ccc(S(=O)(=O)N4CCCCCC4)cc3)nc2c1C,-1,2,-7,4,-5,57*
O=C(Nc1cccc(Cl)c1)c1ccc2sc([C@H]3C[C@H](O)[C@@H](CO)O3)nc2c1,-6,x,0,x,x,x
CCCCCC(=O)Nc1cc(S(=O)(=O)N2CCOCC2)ccc1N1CCCCC1,-14,-12,1,-9,3,15
CCCN(CCC)C(=S)NC1CC2C=CC1C2 (stereo not given),-2,-9,0,19,52*,2
COC(=O)c1cc2c(c3c4cc(F)ccc4n(S(=O)(=O)c4ccc(C)cc4)c13)C(=O)N(C)C2,-4,x,x,x,x,x
COc1cccc(NC(=O)C2(C)CCCN(C(C)C)C2)c1 (stereo not given),-1,x,-1,x,x,x
Cc1[nH]nc2c1C(c1ccc(-c3ccc(Cl)cc3)o1)C(C#N)=C(N)O2 (stereo not given),-4,-15,29*,1,8,-10
CCN(CCC(=O)Nc1cc(OC)ccc1OC)Cc1ccccc1,-4,x,x,x,x,x
Cc1ccc2sc(N(CCCN(C)C)C(=O)CN3C(=O)c4ccccc4C3=O)nc2c1C,-7,-20,-1,18,2,58*
O=c1[nH][nH]c2c1[C@H](c1ccc(Cl)cc1)O[C@H](C1CCCCC1)C2,-6,x,x,x,x,x
COCC(=O)Nc1ccc(N2CCN(c3ccccc3)CC2)c(F)c1,-4,-16,0,16,0,10
CC(C)(CN1CCN(C(c2ccccc2)c2ccccc2)CC1)NS(=O)(=O)c1ccccc1,-5,-2,-4,-9,21,62*
NC(=O)c1c(N)[nH]c(C(=O)c2ccccc2)c1-c1ccc(Cl)cc1Cl,-5,x,x,x,x,x
CCN(CCCNC(=O)CCCOc1cc(=O)n(C)c2ccccc12)Cc1ccccc1,7,-14,24,-25,31,55*
COc1ccc(C2=NOC(CN3C(=O)c4ccccc4S3(=O)=O)C2)cc1 (stereo not given),-7,-10,-5,-6,72*,1
CC(=O)Nc1nc(-c2ccc(-c3ccccc3)cc2)cs1,-6,x,-1,x,x,x
SMILES,CaV13 FRET inh,PvdQ acylase,N-glyco inh,PfHsp90 yeast 2,HSF-1 act,T cruzi inh
COc1ccc(OC)c(/C=C/C(=O)N2C(=O)c3cccc(N)c3C2=O)c1,-7,-5,11,11,86*,-16
C#CCOCCOCCOCCNc1nc(N2CCN(C(=O)CCCCCCCCCCNC(=O)Cn3cc(C[C@@H](C)O)nn3)CC2)nc(N2CCN(C(=O)CCCCCCCCCCNC(=O)[C@H](CCCN=C(N)N)n3cc(C[C@@H](C)CC)nn3)CC2)n1,x,-12,-6,1,-12,66*
C[n+]1c2n(c3ccccc31)N=C(c1cc(C(C)(C)C)c(O)c(C(C)(C)C)c1)CS2,-7,-3,12,37,25,61*
O=C(NCC1CCN(C(=O)C(=O)c2cc3ccccc3o2)CC1)c1ccc2c(c1)OCCCO2,-9,x,x,x,x,x
COc1cc(C(=O)Oc2ccccc2/C=N/NC(=O)c2ccc(Cl)cc2)cc(OC)c1OC,-3,-19,-11,16,13,67*
CN1CCC(N(C)C(=O)c2ccccc2Nc2ccc(SC(F)F)cc2)CC1,-4,5,-2,9,-35,59*
CCOC(=O)CSc1nnc(CNc2ccc(Cl)cc2)n1Cc1ccccc1,x,-10,0,16,16,-3
Cc1cc(NC2CCCC2)n2ncc(-c3ccccc3)c2n1,-17,1,-21,-21,-74,12
CCOc1ccc(Br)cc1C1=NN(C(C)=O)C(c2ccc([N+](=O)[O-])s2)O1 (stereo not given),-19,-3,36*,108*,4,49
CC(C)(C)c1ccc(NC(=O)Cn2cnc3cc([N+](=O)[O-])ccc3c2=O)cc1,-4,-19,0,-40,13,72*
CCOC(=O)COc1ccc2c(C#N)c3ccccn3c2c1,-142,6,-3,-15,x,x
Clc1ccc(COn2c(-c3ccc(Cl)cc3)nc3ccccc32)cc1,-6,-17,-5,x,60*,46
COc1cc(OC)c(NC(=O)C(Sc2nc(C)cc(C)c2C#N)c2ccccc2)cc1Cl (stereo not given),-12,x,x,x,x,x
N#Cc1cc2c(nc1SCC(=O)Nc1sc3c(c1C#N)CCC3)CCC2,-5,-4,1,-6,21,9
COc1ccc(-c2csc(-c3cccs3)n2)c(OC)c1,-2,8,-10,10,61*,-18
Cc1ccc(S(=O)(=O)Nc2cccc3cccnc23)cc1,-6,-15,-13,-46,81*,49
OCC1OC(n2ccc3c(SCc4ccccc4)ncnc32)C(O)C1O (stereo not given),-16,-15,32*,-21,x,x
CCc1ccc(N2C(=O)CC(NNc3nc4ccccc4s3)C2=O)cc1 (stereo not given),-8,-10,6,-14,220*,-1
CN1CCC(OC(=O)c2cccc(Cl)c2)CC1,-2,-6,3,8,-14,60*

# High-throughput results as filed in PubChem BioAssay.
